Measured values collected from several papers.
Lines come from different studies, so protocols differ.

The half-life of `CN(C)C(=O)c1cc2cnc(Nc3ccc(-c4ccc5c(=O)cc(N6CCOCC6)oc5c4)cc3)nc2n1C1CCCC1.Cl` is reported as 4.6 h (BALB/c mouse, plasma; oral, 20 mg/kg).
For `NCc1ccc(-c2nn(Cc3ccccc3)c3ccccc23)o1`, the half-life was 1.08 h (male CD-1 mouse, plasma; intravenous, 5 mg/kg).
For `Cc1nc2ccc(OCc3ccc(C(F)(F)F)cc3)cc2[nH]1`, the concentration was 402 ng/g (male BALB/c mouse, brain; intravenous, 1 mg/kg, 3 h).
`CC(C)n1ncc2c(C(=O)NCC3(C)CNC3)cc(C3CC3)nc21` has a concentration of 2230 ng/mL (female BALB/c mouse, plasma; intraperitoneal, 50 mg/kg, 2 h).
`Cc1ccccc1CN1C(=O)C2=C(CCN(Cc3ccccc3)C2)N2CCN=C12` has a logP of 3.09 (potentiometric; water).
The half-life of `Cc1cccc(CNC(=O)c2cn(CCNC(=O)c3ccccc3Sc3c([N+](=O)[O-])ncn3C)c3cc4c(cc3c2=O)OCO4)n1` is reported as 5.92 h (metabolic stability; cynomolgus monkey, blood; 1 µM, whole blood).
`CONC(=O)c1cccc2c1cc(C)n2-c1nc2c(c(NCc3ccccc3)n1)CCCN2` has a microsomal CLint of 84 µL/min/mg (metabolic stability; dog, liver microsomes; 1 µM, pH 7.4).
`Cc1nsc(-c2nnc3n2CCN(C(=O)c2ccc(F)cc2)[C@@H]3C)n1` gave a logP of 1.5.
With `O=C1CCC(N2Cc3cc(CO)c(F)cc3C2=O)C(=O)N1` (stereo not drawn) the concentration was 1790 ng/mL (male CD-1 mouse, plasma; intravenous, 1 mg/kg, 1.02 min).
`Cc1ccc2c(c1)C(=O)[C@]1(O)CCN(c3ccc4nc(C)ccc4c3)C1=N2` gave a concentration of 1000 nM (mouse, brain; intraperitoneal, 10 mg/kg, 30 min, single dose).
For `Cc1cc2c(C(=O)O)cccc2n1-c1nc2c(c(NCc3ccccc3)n1)CCCN2`, the microsomal CLint was 1.15 µL/min/mg (metabolic stability; dog, liver microsomes; 1 µM, pH 7.4).
With `OCc1ccc(-c2nn(Cc3ccccc3)c3ccccc23)o1` the half-life was 1.3 h (male CD-1 mouse, plasma; intraperitoneal, 30 mg/kg).
The logP of `O=C(O)CC[C@H](NC(=O)N[C@@H](CCCCNC(=O)[C@H](Cc1ccc2ccccc2c1)NC(=O)[C@H]1CC[C@H](CNC(=O)CN2CCN(CC(=O)O)CCN(CC(=O)O)CCN(CC(=O)O)CC2)CC1)C(=O)O)C(=O)O` is reported as -1.01 (shake flask; water).
`NCc1cc2c(cc1F)C(=O)N(C1CCC(=O)NC1=O)C2` (stereo not drawn) has a concentration of 33.2 ng/mL (male CD-1 mouse, plasma; intravenous, 1 mg/kg, 30 min).
With `C=CC(=O)NC1CCN(c2ncc3ncnc(Nc4ccc(Oc5ccc6c(c5)ncn6C)c(C)c4)c3n2)CC1` the logP was 4.7 (pH 7.4).
